# Data: ChEMBL document CHEMBL4390654, “Microwave-assisted solid-phase synthesis of antisense acpP peptide nucleic acid-peptide conjugates active against colistin- and tigecycline-resistant E. coli and K. pneumoniae” (Eur J Med Chem, 2019)
# Square brackets hold non-standard residues; d marks the D form. Peptide text beside a SMILES is read from it. * marks the point of attachment. X3 = CC[C@H](C)[C@@H](C(=O)*)N(C(=O)[C@H](CCCNC(=N)N)NC(=O)CCCCCNC(=O)[C@@H](N)CCCNC(=N)N)C(=O)[C@H](CCCNC(=N)N)NC(=O)CCCCCNC(=O)[C@@H](N)CCCNC(=N)N; Ahx = NCCCCCC(=O)O
# Tests used:
# Klebsiella pneumoniae [1] = test: Antibacterial activity against multi-drug resistant Klebsiella pneumoniae NMI 2697/14 assessed as reduction in microbial growth incubated for 20 hrs; type: functional; settings: NMI 2697/14, 20 h
# Method in brief: (§1)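 Broth microdilution MIC (modified Hancock protocol) in non-binding polystyrene plates. Inoculum ~2 × 10^5 CFU/mL in Mueller-Hinton broth with Mg²⁺ and Ca²⁺ at 4 mg/L each. Compounds dissolved in water, diluted in 0.01% acetic acid/0.2% BSA (final), added as 10× stocks. Covered plates incubated 20 h at 35 °C (± 2 °C) with 220 rpm circular shaking before MIC read.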
# Klebsiella pneumoniae [2] = test: Antibacterial activity against Klebsiella pneumoniae ATCC 13883 assessed as reduction in microbial growth incubated for 20 hrs; type: functional; settings: ATCC 13883, 20 h
# Method in brief: (§2)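 Broth microdilution MIC after a modified Hancock protocol for cationic peptides, in non-binding polystyrene plates. Inoculum ~2 × 10^5 CFU/mL in Mueller-Hinton broth with Mg²⁺ and Ca²⁺ at 4 mg/L each. Compounds dissolved in water, diluted in 0.01% acetic acid, 0.2% BSA (final), added as 10× aliquots. Covered plates incubated 20 h at 35 °C (± 2 °C) with shaking at 220 rpm. MIC read as lowest inhibiting concentration.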
# Escherichia coli [3] = test: Antibacterial activity against Escherichia coli ATCC 25922 assessed as reduction in microbial growth incubated for 20 hrs; type: functional; settings: ATCC 25922, 20 h; method in brief: as §1
# Pseudomonas aeruginosa = test: Antibacterial activity against Pseudomonas aeruginosa PAO1 assessed as reduction in microbial growth incubated for 20 hrs; type: functional; settings: PAO1, 20 h; method in brief: as §2
# Klebsiella pneumoniae [4] = test: Antibacterial activity against multi-drug resistant Klebsiella pneumoniae NMI 3081/09 assessed as reduction in microbial growth incubated for 20 hrs; type: functional; settings: NMI 3081/09, 20 h; method in brief: as §1
# Escherichia coli [5] = test: Antibacterial activity against multi-drug resistant Escherichia coli NMI 3898/15 assessed as reduction in microbial growth incubated for 20 hrs; type: functional; settings: NMI 3898/15, 20 h; method in brief: as §1
# Staphylococcus aureus = test: Antibacterial activity against Staphylococcus aureus ATCC 29213 assessed as reduction in microbial growth incubated for 20 hrs; type: functional; settings: ATCC 29213, 20 h; method in brief: as §2
# Escherichia coli [6] = test: Antibacterial activity against Escherichia coli lacking a functional SbmA assessed as reduction in microbial growth incubated for 20 hrs; method in brief: as §2
# Escherichia coli [7] = test: Antibacterial activity against multi-drug resistant Escherichia coli NMI 3548/14 assessed as reduction in microbial growth incubated for 20 hrs; type: functional; settings: NMI 3548/14, 20 h; method in brief: as §1
# [8] = Hemolytic activity against RBC (unknown origin) at 100 uM; type: ADME, cell-based, Erythrocyte; settings: red blood cells (erythrocytes); read-out: Activity
# Acinetobacter baumannii = test: Antibacterial activity against Acinetobacter baumannii ATCC 19606 assessed as reduction in microbial growth incubated for 20 hrs; type: functional; settings: ATCC 19606 = CIP 70.34 = JCM 6841, 20 h; method in brief: as §2
Structure (SMILES),MIC (Klebsiella pneumoniae [1]) [µg/mL],MIC (Klebsiella pneumoniae [2]) [µg/mL],MIC (Escherichia coli [3]) [µg/mL],MIC (Pseudomonas aeruginosa) [µg/mL],MIC (Klebsiella pneumoniae [4]) [µg/mL],MIC (Escherichia coli [5]) [µg/mL],MIC (Staphylococcus aureus) [µg/mL],MIC (Escherichia coli [6]) [µg/mL],MIC (Escherichia coli [7]) [µg/mL],hemolysis at 100 µM [8] [%],MIC (Acinetobacter baumannii) [µg/mL]
CC[C@H](C)[C@H](NC(=O)[C@H](CCCCN)NC(=O)[C@H]([C@@H](C)CC)N(C(=O)[C@H](CCCNC(=N)N)NC(=O)CCCCCNC(=O)[C@@H](N)CCCNC(=N)N)C(=O)[C@H](CCCNC(=N)N)NC(=O)CCCCCNC(=O)[C@@H](N)CCCNC(=N)N)C(=O)N[C@@H](CC(C)C)C(=O)N[C@@H](Cc1ccccc1)C(=O)N[C@@H](CCC(N)=O)C(=O)N[C@@H](CC(N)=O)C(=O)N[C@@H](CCCNC(=N)N)C(=O)N[C@@H](CCCNC(=N)N)C(=O)N[C@@H](CCSC)C(=O)N[C@@H](CCCCN)C(=O)N[C@@H](Cc1c[nH]c2ccccc12)C(=O)N[C@@H](CCCCN)C(=O)N[C@@H](CCCCN)C(=O)N[C@@H](CS)C(=O)N[C@H](C(=O)N[C@@H](CS)C(=O)N[C@@H](C)C(=O)N[C@H](C(=O)N[C@@H](C)C(=O)N[C@@H](CS)C(=O)N[C@H](C(=O)N[C@@H](CS)C(=O)N[C@H](C(N)=O)[C@@H](C)O)[C@@H](C)O)[C@@H](C)O)[C@@H](C)O (X3-KILFQNRRMKWKKCTCATACTCT-NH2),> 64,8,16,32,> 64,≥ 64,> 64,16,32,< 1,16
CC[C@H](C)[C@H](NC(=O)[C@H](CCCCN)NC(=O)[C@H]([C@@H](C)CC)N(C(=O)[C@H](CCCNC(=N)N)NC(=O)CCCCCNC(=O)[C@@H](N)CCCNC(=N)N)C(=O)[C@H](CCCNC(=N)N)NC(=O)CCCCCNC(=O)[C@@H](N)CCCNC(=N)N)C(=O)N[C@@H](CC(C)C)C(=O)N[C@@H](Cc1ccccc1)C(=O)N[C@@H](CCC(N)=O)C(=O)N[C@@H](CC(N)=O)C(=O)N[C@@H](CCCNC(=N)N)C(=O)N[C@@H](CCCNC(=N)N)C(=O)N[C@@H](CCSC)C(=O)N[C@@H](CCCCN)C(=O)N[C@@H](Cc1c[nH]c2ccccc12)C(=O)N[C@@H](CCCCN)C(=O)N[C@@H](CCCCN)C(=O)N[C@@H](CSC1CC(=O)N(CCC(=O)NCCOCCOC(=O)N[C@@H](CS)C(=O)N[C@H](C(=O)N[C@@H](CS)C(=O)N[C@@H](C)C(=O)N[C@H](C(=O)N[C@@H](C)C(=O)N[C@@H](CS)C(=O)N[C@H](C(=O)N[C@@H](CS)C(=O)N[C@H](C(N)=O)[C@@H](C)O)[C@@H](C)O)[C@@H](C)O)[C@@H](C)O)C1=O)C(N)=O (some centres not stated),> 64,2 to 4,8,32 to 64,> 64,32 to 64,> 64,8 to 16,16 to 32,< 1,16
CC[C@@H](C)[C@@H](NC(=O)[C@H]1CCCN1C(=O)[C@@H](CCCNC(=N)N)NC(=O)[C@H]1CCCN1C(=O)[C@@H](Cc1cnc[nH]1)NC(=O)[C@@H](CO)NC(=O)[C@H](NC(=O)[C@H]1CCCN1C(=O)[C@@H](CCCNC(=N)N)NC(=O)[C@H]1CCCN1C(=O)[C@@H](CO)NC(=O)[C@@H](Cc1ccc(O)cc1)NC(=O)[C@H]1CCCN1C(=O)[C@@H](CCCNC(=N)N)NC(=O)[C@H]1CCCN1C(=O)[C@@H](CCCNC(=N)N)NC(=O)CCCCCNC(=O)[C@H](N)CCCNC(=N)N)[C@H](C)O)C(=O)N[C@H](CCCNC(=N)N)C(=O)N[C@@H](C(N)=O)C(C)C,> 64,> 64,> 64,> 64,> 64,> 64,> 64,> 64,> 64,< 1,> 64
CC[C@H](C)[C@H](NC(=O)[C@@H]1CCCN1C(=O)[C@H](CCCNC(=N)N)NC(=O)[C@@H]1CCCN1C(=O)[C@H](Cc1cnc[nH]1)NC(=O)[C@H](CO)NC(=O)[C@@H](NC(=O)[C@@H]1CCCN1C(=O)[C@H](CCCNC(=N)N)NC(=O)[C@@H]1CCCN1C(=O)[C@H](CO)NC(=O)[C@H](Cc1ccc(O)cc1)NC(=O)[C@@H]1CCCN1C(=O)[C@H](CCCNC(=N)N)NC(=O)[C@@H]1CCCN1C(=O)[C@H](CCCNC(=N)N)NC(=O)CCCCCNC(=O)[C@@H](N)CCCNC(=N)N)[C@@H](C)O)C(=O)N[C@@H](CCCNC(=N)N)C(=O)N[C@H](C(N)=O)C(C)C,> 64,> 64,> 64,> 64,> 64,32 to 64,> 64,> 64,32 to 64,< 1,64
CC[C@H](C)[C@H](NC(=O)[C@H](CCCCN)NC(=O)[C@H]([C@@H](C)CC)N(C(=O)[C@H](CCCNC(=N)N)NC(=O)CCCCCNC(=O)[C@@H](N)CCCNC(=N)N)C(=O)[C@H](CCCNC(=N)N)NC(=O)CCCCCNC(=O)[C@@H](N)CCCNC(=N)N)C(=O)N[C@@H](CC(C)C)C(=O)N[C@@H](Cc1ccccc1)C(=O)N[C@@H](CCC(N)=O)C(=O)N[C@@H](CC(N)=O)C(=O)N[C@@H](CCCNC(=N)N)C(=O)N[C@@H](CCCNC(=N)N)C(=O)N[C@@H](CCSC)C(=O)N[C@@H](CCCCN)C(=O)N[C@@H](Cc1c[nH]c2ccccc12)C(=O)N[C@@H](CCCCN)C(=O)N[C@@H](CCCCN)C(=O)N[C@@H](CS)C(=O)N[C@H](C(=O)N[C@@H](CS)C(=O)N[C@H](C(=O)N[C@H](C(=O)N[C@@H](C)C(=O)N[C@@H](CS)C(=O)N[C@@H](C)C(=O)N[C@@H](CS)C(=O)N[C@H](C(N)=O)[C@@H](C)O)[C@@H](C)O)[C@@H](C)O)[C@@H](C)O (X3-KILFQNRRMKWKKCTCTTACACT-NH2),≥ 64,> 64,64,32,16,32,> 64,64,8 to 16,< 1,16 to 32
CC[C@H](C)[C@H](NC(=O)[C@@H]1CCCN1C(=O)[C@H](CCCNC(=N)N)NC(=O)[C@@H]1CCCN1C(=O)[C@H](Cc1cnc[nH]1)NC(=O)[C@H](CO)NC(=O)[C@@H](NC(=O)[C@@H]1CCCN1C(=O)[C@H](CCCNC(=N)N)NC(=O)[C@@H]1CCCN1C(=O)[C@H](CO)NC(=O)[C@H](Cc1ccc(O)cc1)NC(=O)[C@@H]1CCCN1C(=O)[C@H](CCCNC(=N)N)NC(=O)[C@@H]1CCCN1C(=O)[C@H](CCCNC(=N)N)NC(=O)CCCCCNC(=O)[C@@H](N)CCCNC(=N)N)[C@@H](C)O)C(=O)N[C@@H](CCCNC(=N)N)C(=O)N[C@H](C(=O)N[C@@H](CS)C(=O)N[C@H](C(=O)N[C@@H](CS)C(=O)N[C@H](C(=O)N[C@H](C(=O)N[C@@H](C)C(=O)N[C@@H](CS)C(=O)N[C@@H](C)C(=O)N[C@@H](CS)C(=O)N[C@H](C(N)=O)[C@@H](C)O)[C@@H](C)O)[C@@H](C)O)[C@@H](C)O)C(C)C (H-R[Ahx]RPRPYSPRPTSHPRPIRVCTCTTACACT-NH2),> 64,64,> 64,> 64,8 to 16,> 64,> 64,> 64,> 64,< 1,> 64
CC[C@H](C)[C@H](NC(=O)[C@H](CCCCN)NC(=O)[C@H]([C@@H](C)CC)N(C(=O)[C@H](CCCNC(=N)N)NC(=O)CCCCCNC(=O)[C@@H](N)CCCNC(=N)N)C(=O)[C@H](CCCNC(=N)N)NC(=O)CCCCCNC(=O)[C@@H](N)CCCNC(=N)N)C(=O)N[C@@H](CC(C)C)C(=O)N[C@@H](Cc1ccccc1)C(=O)N[C@@H](CCC(N)=O)C(=O)N[C@@H](CC(N)=O)C(=O)N[C@@H](CCCNC(=N)N)C(=O)N[C@@H](CCCNC(=N)N)C(=O)N[C@@H](CCSC)C(=O)N[C@@H](CCCCN)C(=O)N[C@@H](Cc1c[nH]c2ccccc12)C(=O)N[C@@H](CCCCN)C(=O)N[C@@H](CCCCN)C(N)=O,> 64,64,8,8,> 64,16,32 to 64,8,4 to 8,< 1,8
